Values joined by “and” are separate entries in the source; they are usually repeats but may differ in a detail not shown here. Equal entries are not always repeated.
System: HEK-293T
Assay: Multiplex assay against HEK293T
Assay type: toxicity, cell-based
Details: human, number of replicates 2
How it was run: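 Imaging took place on a CQ1 microscope at 37°C and 5% CO2 once compound had been added to live cells stained at seeding with Hoechst33342, BioTracker Green Microtubule Cytoskeleton Dye, MitoTracker Red and Annexin V Alexa Fluor 680. CellPathfinder machine-learning gating classed cells as Hoechst high-intensity objects or normal cells, classed normal cells as having healthy, pyknosed or fragmented nuclei, and classed pyknosed cells as mitotic or apoptotic. Tubulin, mitochondrial-mass and membrane-permeability phenotypes are per cents of the healthy-nucleus cells.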

[1] = 12 h, 1 µM, compound concentration 1 uM
[2] = 12 h, 10 µM, compound concentration 10 uM
[3] = 24 h, 1 µM, compound concentration 1 uM
[4] = 24 h, 10 µM, compound concentration 10 uM
[5] = 48 h, 1 µM, compound concentration 1 uM
[6] = 48 h, 10 µM, compound concentration 10 uM

## N=C(N)NCCC[C@H](NC(=O)COCC(c1ccccc1)c1ccccc1)C(=O)O.O=C(O)C(F)(F)F
[1]
  Population Apoptotic (%): 49% and 39%
  Population Fragmented Nuclei (%): 2%
  Population Healthy Nuclei (%): 85%
  Population Hoechst High Intensity Objects (%): 5% and 6%
  Population Membrane Permeable-Phenotype (%): 2% and 3%
  Population Mitochondria Different-Phenotype (%): 13% and 9%
  Population Mitotic Cells (%): 50% and 60%
  Population Normal (%): 94% and 93%
  Population Pyknosed Nuclei (%): 12% and 11%
  Population Tubulin-Different-Phenotype (%): 54% and 41%
  Total Cell Count: 596 and 692
[2]
  Population Apoptotic (%): 60% and 68%
  Population Fragmented Nuclei (%): 5% and 6%
  Population Healthy Nuclei (%): 80% and 81%
  Population Hoechst High Intensity Objects (%): 9% and 8%
  Population Membrane Permeable-Phenotype (%): 2%
  Population Mitochondria Different-Phenotype (%): 19% and 14%
  Population Mitotic Cells (%): 39% and 31%
  Population Normal (%): 90% and 91%
  Population Pyknosed Nuclei (%): 14% and 12%
  Population Tubulin-Different-Phenotype (%): 55% and 41%
  Total Cell Count: 543 and 565
[3]
  Population Apoptotic (%): 43% and 44%
  Population Fragmented Nuclei (%): 4%
  Population Healthy Nuclei (%): 89% and 88%
  Population Hoechst High Intensity Objects (%): 7% and 10%
  Population Membrane Permeable-Phenotype (%): 3%
  Population Mitochondria Different-Phenotype (%): 2% and 3%
  Population Mitotic Cells (%): 56% and 55%
  Population Normal (%): 92% and 89%
  Population Pyknosed Nuclei (%): 5% and 7%
  Population Tubulin-Different-Phenotype (%): 20% and 31%
  Total Cell Count: 1117 and 835
[4]
  Population Apoptotic (%): 49% and 48%
  Population Fragmented Nuclei (%): 6% and 7%
  Population Healthy Nuclei (%): 83% and 79%
  Population Hoechst High Intensity Objects (%): 7%
  Population Membrane Permeable-Phenotype (%): 2%
  Population Mitochondria Different-Phenotype (%): 7% and 6%
  Population Mitotic Cells (%): 50% and 51%
  Population Normal (%): 92%
  Population Pyknosed Nuclei (%): 9% and 12%
  Population Tubulin-Different-Phenotype (%): 27% and 25%
  Total Cell Count: 838 and 806
[5]
  Population Apoptotic (%): 12%
  Population Fragmented Nuclei (%): 15% and 9%
  Population Healthy Nuclei (%): 82% and 87%
  Population Hoechst High Intensity Objects (%): 9% and 7%
  Population Membrane Permeable-Phenotype (%): 5% and 4%
  Population Mitochondria Different-Phenotype (%): 0%
  Population Mitotic Cells (%): 87%
  Population Normal (%): 90% and 92%
  Population Pyknosed Nuclei (%): 2% and 3%
  Population Tubulin-Different-Phenotype (%): 10% and 14%
  Total Cell Count: 3157 and 1745
[6]
  Population Apoptotic (%): 14% and 24%
  Population Fragmented Nuclei (%): 15% and 13%
  Population Healthy Nuclei (%): 81% and 83%
  Population Hoechst High Intensity Objects (%): 7% and 6%
  Population Membrane Permeable-Phenotype (%): 7% and 4%
  Population Mitochondria Different-Phenotype (%): 0%
  Population Mitotic Cells (%): 85% and 75%
  Population Normal (%): 92% and 93%
  Population Pyknosed Nuclei (%): 2%
  Population Tubulin-Different-Phenotype (%): 12% and 10%
  Total Cell Count: 2204 and 2125

## NCC1CCC(CNc2nc(NCc3ccccc3OC(F)(F)F)ncc2[N+](=O)[O-])CC1 (stereo unspecified)
[1]
  Population Apoptotic (%): 50% and 53%
  Population Fragmented Nuclei (%): 3% and 4%
  Population Healthy Nuclei (%): 86% and 81%
  Population Hoechst High Intensity Objects (%): 9% and 10%
  Population Membrane Permeable-Phenotype (%): 5% and 1%
  Population Mitochondria Different-Phenotype (%): 23% and 25%
  Population Mitotic Cells (%): 50% and 46%
  Population Normal (%): 90% and 89%
  Population Pyknosed Nuclei (%): 9% and 14%
  Population Tubulin-Different-Phenotype (%): 86% and 81%
  Total Cell Count: 881 and 733
[2]
  Population Apoptotic (%): 73% and 77%
  Population Fragmented Nuclei (%): 6% and 2%
  Population Healthy Nuclei (%): 79% and 81%
  Population Hoechst High Intensity Objects (%): 8% and 9%
  Population Membrane Permeable-Phenotype (%): 1%
  Population Mitochondria Different-Phenotype (%): 82%
  Population Mitotic Cells (%): 26% and 22%
  Population Normal (%): 91% and 90%
  Population Pyknosed Nuclei (%): 13% and 16%
  Population Tubulin-Different-Phenotype (%): 93% and 91%
  Total Cell Count: 345 and 365
[3]
  Population Apoptotic (%): 40% and 60%
  Population Fragmented Nuclei (%): 6% and 5%
  Population Healthy Nuclei (%): 85%
  Population Hoechst High Intensity Objects (%): 8% and 9%
  Population Membrane Permeable-Phenotype (%): 4% and 2%
  Population Mitochondria Different-Phenotype (%): 9% and 10%
  Population Mitotic Cells (%): 59% and 40%
  Population Normal (%): 91% and 90%
  Population Pyknosed Nuclei (%): 7% and 9%
  Population Tubulin-Different-Phenotype (%): 70% and 65%
  Total Cell Count: 1307 and 1039
[4]
  Population Apoptotic (%): 67% and 68%
  Population Fragmented Nuclei (%): 4% and 2%
  Population Healthy Nuclei (%): 79% and 81%
  Population Hoechst High Intensity Objects (%): 9% and 7%
  Population Membrane Permeable-Phenotype (%): 0% and 2%
  Population Mitochondria Different-Phenotype (%): 81% and 78%
  Population Mitotic Cells (%): 32% and 31%
  Population Normal (%): 90% and 92%
  Population Pyknosed Nuclei (%): 15%
  Population Tubulin-Different-Phenotype (%): 94% and 95%
  Total Cell Count: 375 and 418
[5]
  Population Apoptotic (%): 12% and 31%
  Population Fragmented Nuclei (%): 17% and 10%
  Population Healthy Nuclei (%): 80% and 86%
  Population Hoechst High Intensity Objects (%): 11% and 12%
  Population Membrane Permeable-Phenotype (%): 5% and 3%
  Population Mitochondria Different-Phenotype (%): 0% and 1%
  Population Mitotic Cells (%): 87% and 68%
  Population Normal (%): 88% and 87%
  Population Pyknosed Nuclei (%): 2% and 3%
  Population Tubulin-Different-Phenotype (%): 42% and 39%
  Total Cell Count: 2914 and 2116
[6]
  Population Apoptotic (%): 67% and 62%
  Population Fragmented Nuclei (%): 6% and 5%
  Population Healthy Nuclei (%): 80%
  Population Hoechst High Intensity Objects (%): 7% and 9%
  Population Membrane Permeable-Phenotype (%): 4% and 3%
  Population Mitochondria Different-Phenotype (%): 70% and 57%
  Population Mitotic Cells (%): 32% and 37%
  Population Normal (%): 92% and 90%
  Population Pyknosed Nuclei (%): 13%
  Population Tubulin-Different-Phenotype (%): 93% and 94%
  Total Cell Count: 433 and 530

## CS(=O)(=O)c1ccc(C(=O)Nc2cccc(COc3ccc(Br)cc3CN3CC[C@H](O)C3)c2)cc1.O=CO
[1]
  Population Apoptotic (%): 50% and 69%
  Population Fragmented Nuclei (%): 2% and 3%
  Population Healthy Nuclei (%): 72% and 70%
  Population Normal (%): 87% and 88%
  Total Cell Count: 490 and 407
[2]
  Population Apoptotic (%): 46%
  Population Fragmented Nuclei (%): 3% and 2%
  Population Healthy Nuclei (%): 85%
  Population Normal (%): 93% and 94%
  Total Cell Count: 467 and 532
[3]
  Population Fragmented Nuclei (%): 6% and 5%
  Population Healthy Nuclei (%): 79% and 76%
  Population Normal (%): 89% and 90%
  Total Cell Count: 663 and 599
[4]
  Population Apoptotic (%): 57% and 66%
  Population Fragmented Nuclei (%): 3% and 4%
  Population Healthy Nuclei (%): 80% and 85%
  Population Normal (%): 95% and 91%
  Total Cell Count: 543 and 659
[5]
  Population Apoptotic (%): 46%
  Population Fragmented Nuclei (%): 13% and 10%
  Population Healthy Nuclei (%): 80% and 84%
  Population Normal (%): 90%
  Total Cell Count: 1404 and 1241
[6]
  Population Apoptotic (%): 32%
  Population Fragmented Nuclei (%): 5% and 6%
  Population Healthy Nuclei (%): 86%
  Population Normal (%): 93% and 92%
  Total Cell Count: 812 and 937

Source: ChEMBL document CHEMBL5303300, “EUbOPEN Chemogenomics Library - Multiplex” (2023)
